Only some compounds are listed: those with a hit (about 3.6% of all), similar ones and a draw of the others.
Wnt act: Wnt/beta-catenin pathway activators, primary screen, cell-based, plate reader, single point | Wnt/beta-catenin reporter cell assay, activator | activation, % at 9.35 µM | 1.2% of 300,000 active | AID 743398, 2014; in the data active means activation above about 30%, passing the limit was not always enough;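 further: 0% = neutral control wells and 100% = positive control wells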
SR-BI uptake up: activators of SR-BI mediated DiI-HDL uptake, primary screen, ldlA[mSR-BI] CHO cells, DiI fluorescence; activation, % at 12.5 µM; 3 h; 100 = double the neutral-control signal; 0.096% of 320,000 active;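 active means mean replicate activation of at least 60% and every replicate at or above 60%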;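 further: 0% = median plate neutral-control signal and 100% = twice that signal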
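Material: SR-BI-overexpressing, LDLR-lacking CHO cells; schedule: compound exposure 3 h, 37 °C; reagent: DiI-labelled HDL at 10 µg/mL final; technique: bottom-read fluorescence, 550/595 nm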
SR-BI HDL uptake: inhibitors of SR-BI mediated HDL lipid uptake, primary screen, ldlA[mSR-BI] cells, fluorescence, single point | Scavenger receptor class B member 1 (Mus musculus), Q61009 | ldlA[mSR-BI] CHO cells, DiI-HDL uptake fluorescence, 3 h | inhibition, % at 12.5 µM | 0.96% of 320,000 active | AID 488896, 2010;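 active means mean replicate inhibition of at least 70% and a set share of replicates each scoring 70 or more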;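 further: 0% = median of neutral control wells and 100% = median of positive control wells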
Target sequence (Q61009 whole entry, looked up): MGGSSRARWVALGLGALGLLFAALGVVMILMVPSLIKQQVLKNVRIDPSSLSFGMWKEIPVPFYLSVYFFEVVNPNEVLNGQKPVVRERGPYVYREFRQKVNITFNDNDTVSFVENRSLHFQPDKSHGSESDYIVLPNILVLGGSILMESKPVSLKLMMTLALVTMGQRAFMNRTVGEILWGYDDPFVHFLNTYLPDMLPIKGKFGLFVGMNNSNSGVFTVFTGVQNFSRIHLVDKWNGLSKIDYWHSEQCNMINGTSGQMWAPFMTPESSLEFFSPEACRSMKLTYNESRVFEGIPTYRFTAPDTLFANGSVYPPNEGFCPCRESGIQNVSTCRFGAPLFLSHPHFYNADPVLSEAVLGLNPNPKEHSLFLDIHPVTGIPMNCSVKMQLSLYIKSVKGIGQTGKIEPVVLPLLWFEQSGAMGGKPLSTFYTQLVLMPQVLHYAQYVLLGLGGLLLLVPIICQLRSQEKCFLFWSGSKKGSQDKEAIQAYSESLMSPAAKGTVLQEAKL
MITF act: activators of MITF-driven TRPM1 promoter reporter, primary screen, cell-based, SK-MEL-5, luciferase, single point | SK-MEL-5 TRPM1-promoter luciferase, 24 h; % of positive control, neutral wells = 0 | activation, % at 12.5 µM | 0.75% of 300,000 active | AID 588334, 2011;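 active means mean activation of at least 80% with every replicate also reaching 80%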;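 further: 0% = neutral control wells and 100% = parthenolide positive control wells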
HSF1 activator: HSF-1 activators, primary screen, NIH3T3-HGL cells, MG132 stress, luminescence, single point | activation, % at 9 µM | NIH3T3-HGL HSF-1 luciferase reporter, 8 h; 100% = twice DMSO control signal | 1.7% of 300,000 active;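 active means mean replicate activation of at least 50% with a set share of replicates each reaching 50%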;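 further: 0% = median of the neutral control wells and 100% = twice that signal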
An asterisk follows results filed as active; ? = inconclusive; / = not tested or not shown.

SMILES | Wnt act | SR-BI uptake up | SR-BI HDL uptake | MITF act | HSF1 activator
CC(=O)c1sc(N/N=C/c2cccc(O)c2)nc1C | 16.6 | / | / | 92.9* | 19.1
COc1ccc(S(=O)(=O)NCc2ccccn2)cc1 | -1.7 | 30.9 | -30.9 | -8.9 | -3.3
Clc1ccccc1Nc1nc2ccccc2o1 | 60.4* | -8.9 | 8.9 | 77.3 | /
COc1ccc(C(=O)N2CCN(C(=O)c3ccc(-c4ccccc4)cc3)CC2)cc1OC | -8.8 | -44.9 | 44.9 | 3.1 | 19.2
O=C(COc1ccc(Cl)cc1Cl)Nc1cccnc1 | ? | 12.8 | -12.8 | 93.8* | 21.9
CCCCCc1cc(=O)oc2c(C(CCN3CCCCC3)c3cc(OC)c(OC)c(OC)c3)c(OC)cc(OC)c12 (configuration not stated) | -13.9 | 62.0* | -62.0 | -87.5 | -14.1
CCC(C)NC(=O)c1cc2c(=O)n(CC)c3ccccc3c2s1 (configuration not stated) | -0.9 | -74.5 | 74.4* | 0.8 | 6.5
COc1cc(NC(=O)CSc2c3c(nc4ccccc24)CCC3)cc(OC)c1OC | -3.1 | -40.0 | 40.0 | -14.2 | 34.6
COc1cc(/C=N/NC(=O)CSc2ccccn2)ccc1O | 3.6 | 1.5 | -1.5 | 2.0 | -8.2
CCOC(=O)c1cc(NC(=O)N2CCOCC2)c(C)nc1C | / | 3.1 | -3.1 | 0.5 | 15.6
CCOC(=O)c1c(C)[nH]c(C(=O)COC(=O)c2ccc(N3CCCC3=O)cc2)c1C | / | 62.8* | -62.8 | / | 13.3
O=C(Nc1ccccc1F)c1ccc(-c2cccc([N+](=O)[O-])c2)o1 | 8.1 | 11.1 | -11.1 | 59.4 | 51.3*
CC(C)(C)NC(=O)C(c1ccncc1)N(Cc1ccco1)C(=O)c1ccc(-c2ccccc2)[nH]1 (configuration not stated) | 1.0 | -3.3 | 3.3 | -12.0 | 137.9*
CC1=NN(c2nc(-c3ccc(Cl)cc3)cs2)C(=O)C1 | / | -26.4 | 26.4 | 14.4 | 0.2
Cc1oc(=O)c(NC(=O)c2cccc(Cl)c2)cc1C(=O)c1ccccc1 | -0.4 | -30.9 | 30.9 | 46.2 | 122.8*
CCc1[nH]nc2c1C(c1ccsc1)C(C#N)=C(N)O2 (configuration not stated) | -3.2 | -6.7 | 6.7 | -10.5 | 52.8*
Cn1c(=O)c([N+](=O)[O-])c(NCCc2ccccc2)c2ccccc21 | 0.6 | -14.5 | 14.5 | -10.2 | 16.0
CC(C=NN=C1C(=O)Nc2ccccc21)=Cc1ccccc1 | -2.8 | / | / | / | /
O=S(=O)(NCC[C@@H]1CC[C@H](NS(=O)(=O)c2cccc(F)c2)[C@@H](CO)O1)c1cccc(F)c1 | -0.8 | / | / | / | /
COc1ccc(NC(=O)c2cc(-c3ccccc3)nc3c2cnn3C(C)C)cc1 | 4.4 | -82.5 | 82.5* | 7.8 | /
Cc1ccc(-c2ccc(/C=C/C(=O)c3ccccc3)o2)cc1 | 7.5 | 7.7 | -7.7 | ? | 75.9*
OCC1(CCOc2ccccc2)CCN(Cc2ccccc2C(F)(F)F)CC1 | 40.6* | -11.1 | 11.1 | 3.1 | -2.7
Cc1cc(-c2ccc(Cl)cc2)n2nc(C)cc2n1 | -0.2 | -58.9 | 58.9 | 6.5 | -16.0
CC1CC(=O)N(CC(=O)NCc2ccco2)c2ccccc2S1 (configuration not stated) | / | 5.7 | -5.7 | 10.7 | 60.5*
O=C(O)CCc1ccc(-c2ccc(Br)cc2)n1NC(=O)c1ccc([N+](=O)[O-])cc1 | 1.4 | / | / | 1.5 | 30.8
SMILES | Wnt act | SR-BI uptake up | SR-BI HDL uptake | MITF act | HSF1 activator
CCOC(=O)C1=CCN(S(=O)(=O)c2ccc(Cl)cc2)C1c1cccc(Br)c1 (configuration not stated) | -1.4 | / | / | / | /
CCN(C(=O)COC(=O)C(C)(C)Oc1ccc(Cl)cc1)c1c(N)n(Cc2ccccc2)c(=O)[nH]c1=O | -0.8 | 5.6 | -5.6 | 5.3 | /
CCC(C)Sc1cc(-c2nc3cc(C)ccn3c2NC2CCCCC2)ccc1OC (configuration not stated) | -13.0 | -44.7 | 44.7 | 4.1 | /
CCOC(=O)c1ccc(Oc2cn[nH]c2-c2ccc(O)cc2O)cc1 | -1.5 | -39.1 | 39.1 | -16.8 | 10.4
CCn1c(COc2ccccc2)nnc1SCc1ccc(C#N)cc1 | / | -23.4 | 23.4 | -4.9 | 55.8*
CCCn1cnc2cc(NC(=O)c3cccs3)ccc21 | 31.7* | 5.8 | -5.8 | 94.3* | 24.7
CN(Cc1ccc(Cl)c(Cl)c1)C(=O)C1=CC=CN2CCS(=O)(=O)N=C12 | 3.3 | -4.0 | 4.0 | 3.7 | /
Cc1ccc(-c2csc(N3C(=N)SCC3=O)n2)cc1 | 50.5* | / | / | / | 20.6
COC(=O)c1ccccc1NC(=O)COc1ccccc1[N+](=O)[O-] | 0.2 | -33.8 | 33.8 | -11.6 | -0.1
O=C1S/C(=C\c2cccs2)C(=O)N1c1ccc(O)cc1 | 43.6* | / | / | 98.0* | 40.6
COC(=O)c1sccc1NC(=O)Nc1cccc(F)c1 | -3.3 | -41.1 | 41.1 | 8.0 | 77.1*
Cc1cccc2cc(/C=N/Nc3ccc(C(=O)O)cc3)c(Cl)nc12 | 38.4* | 0.9 | -0.9 | 153.0* | -6.5
CCN(CC(=O)Nc1ccc(NC(C)=O)cc1)C(=O)c1cc(-c2ccccc2Cl)nc2ccccc12 | -2.0 | -23.5 | 23.5 | / | /
Cc1ccc(-c2nc3ccccn3c2C=O)cc1 | 9.2 | 12.8 | -12.8 | 28.4 | -14.7
O=[N+]([O-])c1ccc(N2CCc3ccccc3C2)cc1 | 1.8 | -4.7 | 4.7 | / | 72.6*
CCCS(=O)(=O)NC(=O)C1(C)CCN(C(=O)c2ccc(SC(F)(F)F)cc2)C1 (configuration not stated) | -0.9 | / | / | / | /
O=[N+]([O-])c1cc(/C=N/N2CCCCC2)ccc1Cl | 10.0 | 1.2 | -1.2 | 99.2* | 8.0
O=C(Nc1ccc(Br)cc1)c1cc(-c2ccncc2)nc2ccccc12 | -13.8 | -62.0 | 62.0 | -17.6 | /
CCOc1ccc(S(=O)(=O)N2CCC(C(=O)Nc3ccc(C)c(S(=O)(=O)N4CCOCC4)c3)CC2)cc1 | -0.8 | -32.2 | 32.2 | -16.0 | /
COc1cccc(NC(=O)c2cc(-c3ccc(C)o3)nc3ccccc23)c1 | 5.4 | -77.4 | 77.4* | 0.1 | 7.5
CC(C)(C)[C@H](NC(=O)c1ccc(N)c(Cl)c1)C(=O)N1CCC[C@H]1C(=O)N[C@H](C#N)CC(=O)O | -1.6 | / | / | / | /
COc1cc(/C=C/C(=O)Nc2ccc(S(=O)(=O)Nc3ncccn3)cc2)ccc1OCC#N | 0.7 | -51.3 | 51.3 | / | /
COc1ccccc1/C=N/NC(=O)c1ccc(NC(=O)c2cccc([N+](=O)[O-])c2)cc1 | / | / | / | / | -7.4
Cn1cc(CNCc2ccc(OC(F)(F)F)cc2)c(-c2ccc3c(c2)OCCO3)n1 | -2.7 | / | / | 10.5 | 4.6
Cn1c(SCc2ccccc2F)nnc1-c1cnccn1 | 12.0 | 5.2 | -5.2 | 52.7 | 24.4
COc1ccccc1Nc1ccc(N)cc1 | -2.6 | -83.9 | 83.9* | -1.1 | 6.1
CCOC(=O)Cc1csc2nc(-c3ccccc3)cn12 | 8.8 | / | / | / | /
O=C(Oc1ccc(C(=S)N2CCOCC2)cc1Br)c1cc(Cl)ccc1Cl | 4.2 | 12.2 | -12.2 | / | 78.4*
CC(=O)N1N=C(c2ccccc2)CC1c1ccccc1[N+](=O)[O-] (configuration not stated) | -0.9 | -8.2 | 8.2 | 10.0 | 109.4*
